Reference: ChEMBL document CHEMBL3407387, “Antioxidant activity and inhibition of α-glucosidase by hydroxyl-functionalized 2-arylbenzo[b]furans” (Eur J Med Chem, 2015)
Activity calls are given as the source filed them. The rule behind the calls is not given here.

Legend:
[1] = Inhibition of Saccharomyces cerevisiae alpha-glucosidase using 4-NPGP substrate assessed as reduction in 4-nitrophenol release pre-incubated for 10 mins before substrate addition by microplate reader based assay
Summary of the method: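 Test compound at 0 to 100 µM premixed with enzyme in 100 mM phosphate buffer, pH 7.0, and held 30 °C for 10 min. Then 12.5 mM 4-NPGP (stock) added and 4-nitrophenol release read at 405 nm. IC50 is the concentration inhibiting 50% of α-glucosidase activity.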

[2] = Antioxidant activity assessed as DPPH radical scavenging activity incubated for 5 mins by microplate spectrophotometry; format: physicochemical
Saccharomyces cerevisiae [3] = assay: Mixed type inhibition of Saccharomyces cerevisiae alpha-glucosidase using 4-NPGP substrate assessed as reduction in 4-nitrophenol release pre-incubated for 10 mins before substrate addition by Lineweaver-Burk plot analysis
Summary of the method: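 Double-reciprocal (Lineweaver-Burk) analysis of initial velocities, taken as A405 rate/min, across increasing 4-NPGP concentrations. Inhibitor present at 0, 0.25, 0.5 and 1.0 µM. Run in pH 7.0 phosphate buffer at 30 °C to assign inhibition mode.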

[4] = Mixed type inhibition of Saccharomyces cerevisiae alpha-glucosidase using 4-NPGP substrate assessed as equilibrium constant for binding to enzyme by measuring reduction in 4-nitrophenol release pre-incubated for 10 mins before substrate addition by Dixon plot analysis
[5] = Mixed type inhibition of Saccharomyces cerevisiae alpha-glucosidase using 4-NPGP substrate assessed as equilibrium constant for binding to enzyme-4-NPGP complex by measuring reduction in 4-nitrophenol release pre-incubated for 10 mins before substrate addition by Dixon plot analysis
Saccharomyces cerevisiae [6] = assay: Mixed type inhibition of Saccharomyces cerevisiae alpha-glucosidase using 4-NPGP substrate assessed as reduction in 4-nitrophenol release pre-incubated for 10 mins before substrate addition by Dixon plot analysis
[7] = Inhibition of Saccharomyces cerevisiae alpha-glucosidase
Summary of the method: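 Compound (0 to 100 µM) premixed with 100 mM phosphate buffer pH 7.0, 30 °C for 10 min; 12.5 mM 4-nitrophenyl glucopyranoside substrate then added; 4-nitrophenol release read at 405 nm; resveratrol and quercetin as positive controls; IC50 = concentration giving 50% inhibition.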

[8] = Antioxidant activity assessed as DPPH radical scavenging activity; format: physicochemical
Summary of the method: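 Compound dissolved in MeOH (0 to 100 µM), mixed with 0.1 mM DPPH, 150 µL final mixture, 37 °C for 5 min; absorbance at 517 nm; IC50 derived from DPPH scavenging.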

## Oc1cc(-c2cc3cccc(O)c3o2)cc(O)c1O
[1]
  IC50: 9.2 µM
[2]
  IC50: 12.8 µM

## CCOC(=O)/C=C/c1cc(OC)c(OC)cc1-c1cc2cccc(OC)c2o1
[1]
  IC50: > 100 µM
[2]
  IC50: > 100 µM

## CCOC(=O)/C=C/c1ccc(O)c2oc(-c3ccc(O)c(O)c3)cc12
[1]
  IC50: 8.9 µM
[2]
  IC50: 16.8 µM

## Oc1ccc(-c2cc3cc(Br)cc(O)c3o2)cc1
[1]
  IC50: 29.8 µM
[2]
  IC50: > 100 µM

## Oc1cc(Br)c(-c2cc3ccccc3o2)cc1O
[1]
  IC50: 7.7 µM
[2]
  IC50: 33.8 µM

## Oc1ccc(-c2cc3cccc(O)c3o2)cc1O
Saccharomyces cerevisiae [3]
  inhibition: Active
[4]
  Ki: 4.21 µM
[1]
  IC50: 1.9 µM
[2]
  IC50: 18.5 µM
[5]
  Ki: 13.7 µM
Saccharomyces cerevisiae [6]
  inhibition: Active

## COc1cc(Br)c(-c2cc3cccc(OC)c3o2)cc1OC
[1]
  IC50: > 100 µM
[2]
  IC50: > 100 µM

## CCOC(=O)/C=C/c1cc(O)c2oc(-c3ccc(O)c(O)c3)cc2c1
[1]
  IC50: 23.8 µM
[2]
  IC50: 25.4 µM

## Oc1ccc(/C=C/c2cc(O)cc(O)c2)cc1 [RESVERATROL]
[1]
  IC50: 31.1 µM
[2]
  IC50: 63.5 µM
[7]
  IC50: 27.9 µM
[8]
  IC50: 38 µM

## COc1cc(-c2cc3cc(Br)cc(OC)c3o2)cc(OC)c1OC
[1]
  IC50: > 100 µM
[2]
  IC50: > 100 µM

## O=c1c(O)c(-c2ccc(O)c(O)c2)oc2cc(O)cc(O)c12 [QUERCETIN]
[1]
  IC50: 6.6 µM
[2]
  IC50: 6 µM
[7]
  IC50: 5.3 µM
[8]
  IC50: 9.1 µM

## Oc1cc(-c2cc3c(Br)ccc(O)c3o2)c(Br)c(O)c1O
[1]
  IC50: 12.4 µM
[2]
  IC50: 19.4 µM

## Oc1ccc(-c2cc3cc(Br)cc(O)c3o2)cc1O
[1]
  IC50: 7.5 µM
[2]
  IC50: 28.6 µM

## CCOC(=O)/C=C/c1cc(O)c(O)cc1-c1cc2cccc(O)c2o1
[1]
  IC50: 5.5 µM
[2]
  IC50: 26.2 µM

## Oc1cc(Br)c(-c2cc3cccc(O)c3o2)cc1O
[1]
  IC50: 7.1 µM
[2]
  IC50: 20.6 µM

## Oc1cc(Br)c(-c2cc3c(Br)ccc(O)c3o2)cc1O
[1]
  IC50: 6.4 µM
[2]
  IC50: 7.8 µM

## Oc1cc(-c2cc3cc(Br)cc(O)c3o2)cc(O)c1O
[1]
  IC50: 3 µM
[2]
  IC50: 14.6 µM

## COc1ccc(-c2cc3cccc(OC)c3o2)cc1OC
[1]
  IC50: > 100 µM
[2]
  IC50: > 100 µM

## CCOC(=O)/C=C/c1cc(O)c2oc(-c3cc(O)c(O)c(O)c3)cc2c1
Saccharomyces cerevisiae [3]
  inhibition: Active
[4]
  Ki: 3.19 µM
[1]
  IC50: 2 µM
[2]
  IC50: 11.7 µM
[5]
  Ki: 11.8 µM
Saccharomyces cerevisiae [6]
  inhibition: Active

## Oc1cc(-c2cc3ccccc3o2)c(Br)c(O)c1O
[1]
  IC50: 8.5 µM
[2]
  IC50: 18 µM

## Oc1ccc(-c2cc3c(Br)ccc(O)c3o2)cc1O
[1]
  IC50: 6.4 µM
[2]
  IC50: 18.4 µM

## Oc1cc(-c2cc3ccccc3o2)cc(O)c1O
[1]
  IC50: 8.2 µM
[2]
  IC50: 10.8 µM
